Consider 9 compounds from ChEMBL document CHEMBL4808183, “Betulonic Acid Derivatives Interfering with Human Coronavirus 229E Replication via the nsp15 Endoribonuclease” (J Med Chem, 2021).

The source made the active and inactive calls. The rule behind the calls is not given here.

Data set [1] in a line: Antiviral activity against Human coronavirus 229E infected in human embryonic lung fibroblast cells assessed as reduction in virus-induced cytopathic effect incubated for 5 days by MTS cell viability assay. In kind it is functional, cell-based. The following applies: 120 h. In a few lines: (§1)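 Confluent HEL cell cultures given serial compound dilutions together with HCoV-229E at MOI 100 and held 5 days at 35 °C. Virus-induced CPE was scored by microscopy. MTS reagent was then added and absorbance at 490 nm read 24 h later. EC50 was taken from the MTS or microscopic read-out and CC50 from MTS. SI = CC50/EC50, both by MTS. Mean ± SEM of three independent experiments.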

Data set [2] is described as follows: Cytotoxicity against mock-infected human embryonic lung fibroblast cells incubated for 5 days by MTS assay. In kind it is cell-based. To be noted: time 5 day. In a few lines:
as §1
Background: Formazan colour is commonly taken as a measure of viable cells.

Data set [3] in a line: Antiviral activity against Human coronavirus 229E infected in human embryonic lung fibroblast cells assessed as reduction in virus-induced cytopathic effect incubated for 5 days by microscopy. Format: functional, cell-based. To be noted: 120 h. The procedure, abridged: as §1
Another data set deals with Vaccinia virus. The data set is described as follows: Antiviral activity against Vaccinia virus. In kind it is functional, organism-based. To be noted: Orthopoxvirus vaccinia.
Data set [4] deals with Vesicular stomatitis virus. The data set is described as follows: Antiviral activity against Vesicular stomatitis virus. Format: functional, organism-based.
A further data set deals with Sindbis virus. The data set is described as follows: Antiviral activity against Sindbis virus. Format: functional, organism-based.
In another data set the test system is Yellow fever virus. Kind of data set: Antiviral activity against Yellow fever virus. Format: functional, organism-based.
Data set [5] relates to Respiratory syncytial virus. Kind of data set: Antiviral activity against Respiratory syncytial virus. Format: functional, organism-based.
In a further data set the test system is Influenza A virus. The data set is described as follows: Antiviral activity against Influenza virus. Format: functional.
The subject of the next data set is Coxsackievirus B4. Kind of data set: Antiviral activity against Coxsackie B4 virus. Format: functional, organism-based.
Data set [6] has as its system Herpes simplex virus unknown type. The data set is described as follows: Antiviral activity against Herpes simplex virus. Format: functional.
The subject of the next data set is Reovirus sp. The data set is described as follows: Antiviral activity against Reovirus-1. Format: functional, organism-based.
In the next data set the test system is Punta Toro virus. Kind of data set: Antiviral activity against Punta Toro virus. Format: functional, organism-based.
A short description of data set [7]: Selectivity index, ratio of CC50 for cytotoxicity against mock-infected human embryonic lung fibroblast cells incubated for 5 days by MTS assay to EC50 for antiviral activity against Human coronavirus 229E infected in human embryonic lung fibroblast cells assessed as reduction in virus-induced cytopathic effect incubated for 5 days by MTS cell viability assay. To be noted: time 5 day, read-out: Ratio CC50/EC50. Format: toxicity, cell-based. In a few lines: as §1

Data set [8] relates to Human immunodeficiency virus. Kind of data set: Antiviral activity against HIV. In kind it is functional, organism-based.
The test system of another data set is Human respirovirus 3. Kind of data set: Antiviral activity against Parainfluenza-3 virus. Format: functional, organism-based.
Another data set relates to Human adenovirus 2. The data set is described as follows: Antiviral activity against Adenovirus. In kind it is functional.

The term EC50 denotes the concentration at which the effect is half-maximal. What is called CC50 is the concentration that lowers cell viability or growth by half. A higher CC50 goes with lower toxicity to the cells. With `C=C(C)[C@@H]1CC[C@]2(C(=O)O)CC[C@]3(C)[C@H](CC[C@@H]4[C@@]5(C)Cc6nnn(Cc7ccc(F)cc7)c6C(C)(C)[C@@H]5CC[C@]43C)[C@@H]12`, the EC50 worked out at 2200 nM in data set [1] and 880 nM in data set [3]. This compound also returned a cytotoxic concentration (CC50) at 120 h in data set [2] of 9300 nM. In addition, the result (with Vaccinia virus; in [4]; in the data set on Sindbis virus; with Yellow fever virus; in [5]; in the data set with Influenza A virus) was inactive. Further, the result (in the data set with Coxsackievirus B4; in data set [6]; in the data set on Reovirus sp.; in the data set on Punta Toro virus; in data set [8]; with Human respirovirus 3) was inactive. For the same compound, the result in the data set on Human adenovirus 2 was inactive. Further, the selectivity ratio at 120 h in [7] came out at 4.

As to `C=C(C)[C@@H]1CC[C@]2(C(=O)O)CC[C@]3(C)[C@H](CC[C@@H]4[C@@]5(C)Cc6nnn(CCO)c6C(C)(C)[C@@H]5CC[C@]43C)[C@@H]12`, the figures for the EC50 in [1] and in data set [3] were 3300 nM and 2200 nM, respectively. Moreover, in data set [2], the CC50 at 120 h was 4900 nM. In addition, the outcome (in the data set on Vaccinia virus; in [4]; in the data set with Sindbis virus; with Yellow fever virus; in data set [5]; in the data set on Influenza A virus) was inactive. Further, the result (in the data set with Coxsackievirus B4; in data set [6]; in the data set on Reovirus sp.; in the data set with Punta Toro virus; in data set [8]; with Human respirovirus 3) was inactive. Moreover, in the data set on Human adenovirus 2, the result was inactive. For the same compound, the selectivity ratio at 120 h in data set [7] was determined as 1.5.

On to `C=C(C)[C@@H]1CC[C@]2(C(=O)O)CC[C@]3(C)[C@H](CC[C@@H]4[C@@]5(C)Cc6nnn(Cc7cc(OC)c(OC)c(OC)c7)c6C(C)(C)[C@@H]5CC[C@]43C)[C@@H]12`, for which the results for the EC50 in [1] and in data set [3] were 1900 nM and 1600 nM, respectively. In data set [2], it took 10000 nM to reach half-maximal cytotoxicity (CC50 at 120 h). Besides, the result (with Vaccinia virus; in data set [4]; with Sindbis virus; in the data set on Yellow fever virus; in [5]; in the data set on Influenza A virus) was inactive. In addition, the outcome (in the data set on Coxsackievirus B4; in [6]; in the data set with Reovirus sp.; in the data set on Punta Toro virus; in data set [8]; in the data set on Human respirovirus 3) was inactive. The outcome in the data set on Human adenovirus 2 was inactive. In addition, in [7], the selectivity ratio at 120 h is 5.

For the compound `C=C(C)[C@@H]1CC[C@]2(C(=O)O)CC[C@]3(C)[C@H](CC[C@@H]4[C@@]5(C)Cc6nnn(Cc7ccc(C(F)(F)F)cc7)c6C(C)(C)[C@@H]5CC[C@]43C)[C@@H]12`, the results for the EC50 in [1] and in data set [3] were 4800 nM and 3600 nM, respectively. This compound also registered a CC50 at 120 h in data set [2] of at least 47000 nM. The result (with Vaccinia virus; in data set [4]; with Sindbis virus; in the data set on Yellow fever virus; in data set [5]; in the data set on Influenza A virus) was inactive. The result (with Coxsackievirus B4; in data set [6]; in the data set with Reovirus sp.; with Punta Toro virus; in [8]; with Human respirovirus 3) was inactive. Further, the result in the data set on Human adenovirus 2 was inactive. Further, the selectivity ratio at 120 h in data set [7] is over 10.

Take `C=C(C)[C@@H]1CC[C@]2(C(=O)O)CC[C@]3(C)[C@H](CC[C@@H]4[C@@]5(C)Cc6nnn(Cc7cccc8[nH]ccc78)c6C(C)(C)[C@@H]5CC[C@]43C)[C@@H]12`: the concentration giving a half-maximal response (EC50) in [1] came out at 92 nM; in [3] it was 100 nM. In addition, the midpoint of cytotoxicity in data set [2], the CC50 at 120 h, lay at 2400 nM. For the same compound, the outcome (with Vaccinia virus; in data set [4]; with Sindbis virus; in the data set on Yellow fever virus; in [5]; in the data set on Influenza A virus) was inactive. Moreover, the outcome (in the data set with Coxsackievirus B4; in data set [6]; with Reovirus sp.; with Punta Toro virus; in data set [8]; in the data set with Human respirovirus 3) was inactive. Further, in the data set with Human adenovirus 2, the outcome was inactive. Besides, in data set [7], the selectivity ratio at 120 h is 27.

For `C=C(C)[C@@H]1CC[C@]2(C(=O)O)CC[C@]3(C)[C@H](CC[C@@H]4[C@@]5(C)Cc6nnn(CCc7c[nH]c8ccccc78)c6C(C)(C)[C@@H]5CC[C@]43C)[C@@H]12`, the EC50 in [1] came to 560 nM; in data set [3], 240 nM. In data set [2], this compound showed a CC50 at 120 h of 3200 nM. Also, the outcome (with Vaccinia virus; in [4]; in the data set with Sindbis virus; with Yellow fever virus; in data set [5]; in the data set with Influenza A virus) was inactive. The result (in the data set with Coxsackievirus B4; in data set [6]; in the data set with Reovirus sp.; with Punta Toro virus; in data set [8]; with Human respirovirus 3) was inactive. For the same compound, in the data set on Human adenovirus 2, the outcome was inactive. In addition, in data set [7], the selectivity ratio at 120 h was 6.

For `C=C(C)[C@@H]1CC[C@]2(C(=O)O)CC[C@]3(C)[C@H](CC[C@@H]4[C@@]5(C)Cc6nnn(CCc7c[nH]c8ccc(OC)cc78)c6C(C)(C)[C@@H]5CC[C@]43C)[C@@H]12`, the EC50 in data set [1] was 880 nM; in data set [3] it was 300 nM. The midpoint of cytotoxicity in data set [2], the CC50 at 120 h, lay at 8900 nM. The result (in the data set with Vaccinia virus; in data set [4]; in the data set with Sindbis virus; with Yellow fever virus; in data set [5]; in the data set with Influenza A virus) was inactive. In addition, the result (with Coxsackievirus B4; in [6]; in the data set on Reovirus sp.; with Punta Toro virus; in [8]; in the data set with Human respirovirus 3) was inactive. Also, the result in the data set on Human adenovirus 2 was inactive. For the same compound, the selectivity ratio at 120 h in [7] turned out to be 10.

Regarding `C=C(C)[C@@H]1CC[C@]2(C(=O)O)CC[C@]3(C)[C@H](CC[C@@H]4[C@@]5(C)Cc6nnn(Cc7ccncc7)c6C(C)(C)[C@@H]5CC[C@]43C)[C@@H]12`, the EC50 in [1] is 2500 nM; in data set [3], 2400 nM. In data set [2], this compound yielded a CC50 at 120 h of 17000 nM. Moreover, the result (in the data set on Vaccinia virus; in [4]; with Sindbis virus; with Yellow fever virus; in data set [5]; with Influenza A virus) was inactive. Moreover, the outcome (in the data set on Coxsackievirus B4; in data set [6]; with Reovirus sp.; in the data set on Punta Toro virus; in data set [8]; in the data set with Human respirovirus 3) was inactive. Moreover, the outcome in the data set with Human adenovirus 2 was inactive. For the same compound, the selectivity ratio at 120 h in data set [7] worked out at 7.

As for `C=C(C)[C@@H]1CC[C@]2(C(=O)O)CC[C@]3(C)[C@H](CC[C@@H]4[C@@]5(C)Cc6nnn(Cc7ccc8c(c7)OCO8)c6C(C)(C)[C@@H]5CC[C@]43C)[C@@H]12`, the values for the 50% effective concentration (EC50) in data set [1] and in [3] were 1900 nM and 1500 nM, respectively. The CC50 at 120 h in data set [2] came out at 15000 nM. Also, the result (with Vaccinia virus; in [4]; with Sindbis virus; in the data set with Yellow fever virus; in data set [5]; with Influenza A virus) was inactive. For the same compound, the result (in the data set on Coxsackievirus B4; in data set [6]; in the data set with Reovirus sp.; with Punta Toro virus; in [8]; with Human respirovirus 3) was inactive. Further, the outcome in the data set with Human adenovirus 2 was inactive. Also, the selectivity ratio at 120 h in [7] stood at 8.
